Legend:
Assay type in all cases: functional
Settings in all cases: read-out: IZ
Klebsiella pneumoniae [1] = assay: Antibacterial activity against beta-lactamase-positive ESBL-positive sKlebsiella pneumoniae assessed as decrease in zone of inhibition at 30 ug by disk diffusion method
In short: (§1)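 ESBL screen of β-lactamase-positive enteric isolates by disk diffusion using cefotaxime and ceftazidime disks (30 μg each) alone.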

Klebsiella pneumoniae [2] = assay: Antibacterial activity against beta-lactamase-positive ESBL-positive Klebsiella pneumoniae assessed as […] in zone of inhibition at 30 ug by disk diffusion method in presence of clavulanic acid
In short: (§2)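 ESBL confirmation by disk diffusion using cefotaxime and ceftazidime disks (30 μg each) combined with a 10 μg clavulanic acid disk, compared against the disks alone.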

Escherichia coli [3] = assay: Antibacterial activity against beta-lactamase-positive ESBL-positive Escherichia coli assessed as […] in zone of inhibition at 30 ug by disk diffusion method in presence of clavulanic acid; in short: as §2
Escherichia coli [4] = assay: Antibacterial activity against beta-lactamase-positive ESBL-positive Escherichia coli assessed as […] in zone of inhibition at 30 ug by disk diffusion method; in short: as §1

Measured: zone of inhibition at 30 µg/disc

O=C(O)[C@H]1/C(=C/CO)O[C@@H]2CC(=O)N21 [CLAVULANIC ACID]
≥ 5 mm: all assays above

— ChEMBL document CHEMBL1255475, “Mutant prevention concentrations of four carbapenems against gram-negative rods” (2010)
